According to ChEMBL document CHEMBL1132107, “Design and synthesis of water-soluble glucuronide derivatives of camptothecin for cancer prodrug monotherapy and antibody-directed enzyme prodrug therapy (ADEPT)” (J Med Chem, 1999):
Converted amounts (≈) assume the structure as drawn.

How the values were obtained:
HepG2 [1] = assay: Cytotoxicity in the presence of beta-Glucuronidase (betaG, 5 micro g/ml) towards human hepatocellular cells (HepG2); type: functional, cell-based
Method in brief: (§1)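 Same 72 h [³H]thymidine-incorporation assay (1-1.5 × 10⁴ cells/well in RPMI/10% bovine serum, 37 °C, 5% CO₂), with β-glucuronidase added at 5 µg/mL alongside the drug concentration series. Controls were medium or 0.5% DMSO. IC50 was interpolated from log dose-response curves, as means of 1-3 experiments in triplicate.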

COLO 205 [2] = assay: Cytotoxicity expressed as the concentration that inhibited incorporation of [3H]thymidine into cellular DNA of human colorectal cells (COLO 205); type: functional, cell-based
Method in brief: (§2)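 Exponentially growing tumour cells, 1-1.5 × 10⁴ cells/well, in RPMI with 10% bovine serum plus penicillin/streptomycin, exposed 72 h (37 °C, 5% CO₂) to a drug concentration series. Drugs were dissolved in DMSO (≤0.5% final) or in medium. [³H]thymidine incorporation into DNA was read after PBS wash and trypsin harvest. IC50 was interpolated from log dose-response curves, as means of 1-3 experiments in triplicate.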

HepG2 [3] = assay: Cytotoxicity expressed as the concentration that inhibited incorporation of [3H]-thymidine into cellular DNA of human hepatocellular cells (HepG2); type: functional, cell-based; method in brief: as §2
[4] = Cytotoxicity in the presence of beta-Glucuronidase (betaG, 5 micro g/ml) towards human cervical cells(CaSki); type: functional, cell-based; method in brief: as §1
[5] = Cytotoxicity expressed as the concentration that inhibited incorporation of [3H]thymidine into cellular DNA of human cervical cells (CaSki); type: functional, cell-based; method in brief: as §2
HT-29 [6] = assay: Cytotoxicity in the presence of beta-Glucuronidase (betaG, 5 micro g/ml) towards human colorectal cells (HT-29); type: functional, cell-based; method in brief: as §1
[7] = Solubility is determined at pH 4.0; type: physicochemical; conditions: buffer
Method in brief: (§3)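 Excess solid was equilibrated 24 h at 25 °C in 100 mM phosphate buffer pH 4.0, or in βG buffer (acetic acid/bis-tris/triethanolamine) pH 7.0. Samples were filtered through 0.22 µm, diluted in mobile phase and quantified by C18 HPLC (45% MeOH/25 mM phosphate pH 2.55, fluorescence ex 397/em 482 nm) against calibration curves. Values are in mg/mL.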

COLO 205 [8] = assay: Cytotoxicity in the presence of beta-Glucuronidase (betaG, 5 micro g/ml) towards human colorectal cells(COLO 205); type: functional, cell-based; method in brief: as §1
NCI-H928 [9] = assay: Cytotoxicity expressed as the concentration that inhibited incorporation of [3H]-thymidine into cellular DNA of human lung carcinoma cells (H928); type: functional, cell-based; method in brief: as §2
HepG2 [10] = assay: Cytotoxicity expressed as the concentration that inhibited incorporation of [3H]thymidine into cellular DNA of human hepatocellular cells (HepG2); type: functional, cell-based; method in brief: as §2
HT-29 [11] = assay: Cytotoxicity expressed as the concentration that inhibited incorporation of [3H]thymidine into cellular DNA of human colorectal cells (HT-29); type: functional, cell-based; method in brief: as §2
[12] = Solubility is determined at pH 7.0; type: physicochemical; conditions: buffer; method in brief: as §3
[13] = Percentage of compound converted to 9-aminocamptothecin for hydrolysis by beta-Glucuronidase(incubated at pH 7.0 for 2 hr at 37 degrees Celsius at the concentration 0.5 ug/mL); type: ADME; conditions: buffer, pH 7, 2 h
Method in brief: (§4)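 The reaction was quenched with ice-cold MeOH/5% H₃PO₄ (6/1) and centrifuged. Supernatant was analysed by reversed-phase C18 HPLC with fluorescence detection (ex 397/em 482 nm) to give the % converted to 9-aminocamptothecin.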

[14] = Percentage of compound converted to 9-aminocamptothecin for hydrolysis by beta-Glucuronidase( incubated at pH 7.0 for 2 hr at 37 degrees Celsius at the concentration 0.01 ug/mL); type: ADME; conditions: buffer, pH 7, 2 h; method in brief: as §4
[15] = Percentage of compound converted to 9-aminocamptothecin for hydrolysis by beta-Glucuronidase( incubated at pH 7.0 for 2 h at 37 degrees Celsius at the concentration 0.05 ug/mL); type: ADME; conditions: buffer, pH 7, 2 h; method in brief: as §4
[16] = Percentage of compound converted to 9-aminocamptothecin for hydrolysis by beta-Glucuronidase( incubated at pH 7.0 for 2 hr at 37 degrees Celsius at the concentration 0.1 ug/mL); type: ADME; conditions: buffer, pH 7, 2 h; method in brief: as §4
NCI-H928 [17] = assay: Cytotoxicity in the presence of beta-Glucuronidase (betaG, 5 micro g/ml) towards human lung carcinoma cells (H928); type: functional, cell-based; method in brief: as §1

SMILES	IC50 (HepG2 [1]) [nM]	IC50 (COLO 205 [2]; colo 205) [nM]	IC50 [5] [nM]	solubility [7] [mg/mL]	IC50 (COLO 205 [2]; Homo sapiens, COLO 205) [nM]	IC50 (NCI-H928 [9]) [nM]	IC50 (HepG2 [10]) [nM]	IC50 ([5]; Homo sapiens) [nM]	IC50 (HT-29 [11]) [nM]	solubility [12]	also measured
CC[C@@]1(O)C(=O)OCc2c1cc1n(c2=O)Cc2cc3c(NC(=O)OCc4ccc(O[C@@H]5O[C@H](C(=O)[O-])[C@@H](O)[C@H](O)[C@H]5O)cc4)cccc3nc2-1.[K+]	6.7	460	510	25	–	–	–	–	–	–	IC50 (HepG2 [3]): 280 nM; IC50 ([4]; Homo sapiens): 9.1 nM; IC50 (HT-29 [6]; Homo sapiens, HT-29): 11 nM; IC50 (COLO 205 [8]; Homo sapiens, COLO 205): 8.2 nM
CC[C@@]1(O)C(=O)OCc2c1cc1n(c2=O)Cc2cc3c(N)cccc3nc2-1 [9-AMINOCAMPTOTHECIN]	–	–	–	0.006 (≈ 16.5 µM)	6.6	7.9	3.5	8.5	7.4	0.06 mg/mL (≈ 165 µM)	–
CC[C@@]1(O)C(=O)OCc2c1cc1n(c2=O)Cc2cc3c(NC(=O)OCc4ccc(O[C@@H]5O[C@H](C(=O)O)[C@@H](O)[C@H](O)[C@H]5O)cc4)cccc3nc2-1	2.9	200	190	0.5 (≈ 725 µM)	–	300	110	–	150	110 mg/kg	Conversion [13]: 92%; IC50 [4]: 7.8 nM; Conversion [14]: 45%; Conversion [15]: 92%; IC50 (HT-29 [6]; ht-29): 6.6 nM; Conversion [16]: 98%; IC50 (NCI-H928 [17]): 7.9 nM; IC50 (COLO 205 [8]; colo 205): 8 nM
CC[C@@]1(O)C(=O)OCc2c1cc1n(c2=O)Cc2cc3ccccc3nc2-1 [CAMPTOTHECIN]	–	–	–	–	5.4	7.8	6.3	8.5	–	–	–
